Assay results published in ChEMBL document CHEMBL1130022, “Novel heterocyclic-fused pyridazinones as potent and selective phosphodiesterase IV inhibitors” (J Med Chem, 1997).

Key:
[1] = molecular target: T1, Phosphodiesterase 3 (Homo sapiens, UniProt Q14432+Q13370); experiment: Inhibition of guinea pig ventricular Phosphodiesterase 3 at 20 uM; format: protein assay; conditions: Cavia porcellus, target entry is the homologue from another species
Summary of the method: (§1)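 Guinea pig ventricular PDE III/IV resolved by Mono-Q anion exchange (50–1000 mM sodium acetate gradient, Bis-Tris pH 6.5); isoenzymes characterized by substrate selectivity, Ca2+/calmodulin and selective inhibitors; pools stored -20 °C with 1 g/L BSA. Thompson–Strada assay, cAMP substrate 0.25 μM, duplicates; drugs in DMSO; IC50 by nonlinear regression or % inhibition at stated concentration, n = 3, ±SEM.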

[2] = molecular target: T2, Phosphodiesterase 4 (Homo sapiens, UniProt P27815+Q08499+Q07343+Q08493); experiment: Inhibition of guinea pig ventricular Phosphodiesterase 4; format: protein assay, Cavia porcellus; conditions: target entry is the homologue from another species
[3] = molecular target: Phosphodiesterase 4 (Rattus norvegicus) (UniProt P14270+P14646+P14644+P54748); experiment: Displacement of [3H]rolipram from rat brain membranes at 10 uM; format: cell membranes; conditions: Membrane
[4] = molecular target: T2, Phosphodiesterase 4; experiment: Inhibition of guinea pig ventricular Phosphodiesterase 4 at 200 uM; format: protein assay; conditions: Cavia porcellus, target entry is the homologue from another species; summary of the method: as §1
[5] = molecular target: T1, Phosphodiesterase 3; experiment: Inhibition of guinea pig ventricular Phosphodiesterase 3 at 200 uM; conditions: Cavia porcellus, target entry is the homologue from another species
[6] = molecular target: T1, Phosphodiesterase 3; experiment: Inhibition of guinea pig ventricular Phosphodiesterase 3; format: protein assay, Cavia porcellus; conditions: target entry is the homologue from another species

| Structure (SMILES) | inhibition [1] [%] | IC50 [2] [nM] | inhibition [3] [%] | inhibition [4] [%] | inhibition [5] [%] | IC50 [6] [nM] |
| --- | --- | --- | --- | --- | --- | --- |
| CCOC(=O)c1nc2c(O)n(Cc3ccccc3)nc(-c3ccccc3)c-2c1C | 33 | 31000 | 28 | – | – | – |
| CCOC(=O)c1sc2c(=O)n(CC)nc(-c3cccc(Cl)c3)c2c1C | 56 | 800 | – | – | – | – |
| Cc1nn(C)c2c(=O)n(Cc3ccccc3)nc(-c3ccccc3)c12 | – | – | 11 | 45 | 30 | – |
| CCOC(=O)c1nc2c(O)n(CC)nc(-c3ccccc3)c-2c1C | 30 | 600 | – | – | – | – |
| Cc1nnc2c(O)n(Cc3ccccc3)nc(-c3ccccc3)c1-2 | – | 3100 | 54 | – | 60 | – |
| CCOC(=O)c1sc2c(=O)n(Cc3ccccc3)nc(-c3ccccc3)c2c1C | 20 | 11000 | – | – | – | – |
| CCn1nc(-c2ccccc2)c2c(C)nn(C)c2c1=O | 35 | 7400 | 46 | – | – | – |
| CCn1nc(-c2ccccc2)c2c(c1=O)N(C)CC(C#N)=C2C | 51 | 1100 | – | – | – | – |
| COc1ccc(C2CNC(=O)C2)cc1OC1CCCC1 (centres undefined) [ROLIPRAM] | – | – | – | – | – | 242000 |
| CCn1nc(-c2ccccc2)c2c(C)nnc-2c1O | 35 | 2000 | – | – | – | – |
| CCOC(=O)c1sc2c(=O)n(CC)nc(-c3cccc([N+](=O)[O-])c3)c2c1C | 25 | 1300 | – | – | – | – |
| CCOC(=O)c1sc2c(=O)n(CC)nc(-c3ccccc3)c2c1C | – | 900 | – | – | – | 5900 |
| O=c1c2cccnc2c(-c2cccc(Cl)c2)nn1Cc1ccncc1 | – | 56 | – | – | – | 5100 |
